Compound activity from PubChem.
SUMO1 PPI mod: SUMO1-SIM interaction modulation. inhibition, % at 20 µM. 0.33% of 360,000 active. SUMO1 binding to a labelled peptide, TR-FRET, 1 h; in the data active = inhibition above about 37%
Target sequence (P63165 whole entry, looked up): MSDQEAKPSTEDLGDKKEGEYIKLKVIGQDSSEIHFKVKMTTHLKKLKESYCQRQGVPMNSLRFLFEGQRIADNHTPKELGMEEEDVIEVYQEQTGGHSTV
NS3 helicase inh: blocks Hepatitis C virus NS3 helicase unwinding. NS3 helicase DNA unwinding, Cy5 molecular beacon fluorescence. inhibition, % at 10.9 µM. 0.56% of 290,000 active;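 active = inhibition above the mean of all tested compounds plus 3 SD, set per campaign, cut at about 35% in these data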
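Assay system: hepatitis C virus NS3 helicase domain fragment enzyme. Also added: annealed dual-labelled DNA beacon duplex, ATP-started. Timing: 1 h reaction at 25 °C, ATP-initiated. Technique: Cy5 fluorescence at 0 and 60 min, beacon hairpin quenching. Evaluation: % inhibition of unwinding. Replication: one well per compound.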
DNMT1 block: DNMT1 (human) enzyme inhibition; 0.83% of 360,000 active; DNMT1 molecular beacon, Hinp1I cleavage, fluorescence; P26358; inhibition (reported as % activation of signal), % at 10 µM; in the data active = inhibition above about 50%
UHRF1 MBD2 ctr: human UHRF1 methylated DNA binding inhibitors; UHRF1 binding to methylated oligo, TR-FRET; inhibition, % at 4.4 µM; 0.75% of 370,000 active; AID 687016; in the data active = inhibition above about 21%;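 note: UHRF1 SRA domain binding a hemimethylated CpG hairpin DNA probe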
DSG3 Ab inh: inhibitors of pemphigus antibody binding to human desmoglein-3; DSG3-coupled beads, scFv-anti-DSG3-GFP binding, flow cytometry; hits give low values; binding (percent of control), % at 10 µM; 0.48% of 310,000 active; AID 588358; P32926;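 active = binding more than 3 SD below its plate's average and above zero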;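 note: hits lower antibody fragment binding to DSG3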
MBD2 inh: blocks human MBD2 binding to methylated DNA. AID 686964. inhibition, % at 4.4 µM. TR-FRET, MBD2 binding to methylated oligonucleotide. Q9UBB5. 0.31% of 370,000 active; in the data active = inhibition above about 13%
Target sequence (Q9UBB5 whole entry, looked up): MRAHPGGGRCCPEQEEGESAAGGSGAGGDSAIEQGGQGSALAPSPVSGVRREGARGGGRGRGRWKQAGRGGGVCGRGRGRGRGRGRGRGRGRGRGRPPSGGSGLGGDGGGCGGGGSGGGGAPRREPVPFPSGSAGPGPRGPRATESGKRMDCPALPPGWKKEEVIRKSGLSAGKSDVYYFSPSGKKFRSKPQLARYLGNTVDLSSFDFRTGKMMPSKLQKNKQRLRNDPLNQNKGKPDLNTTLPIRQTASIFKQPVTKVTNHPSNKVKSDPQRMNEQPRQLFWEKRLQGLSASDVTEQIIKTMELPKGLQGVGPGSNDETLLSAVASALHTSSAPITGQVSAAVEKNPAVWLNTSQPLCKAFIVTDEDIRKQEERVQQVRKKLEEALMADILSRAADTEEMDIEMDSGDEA
Numbers stand for hits. A selection: hits, their analogues and other compounds. The true share with any hit is near 2.5%.

Results for CCc1noc(C)c1C(=O)N(C)CC(=O)Nc1ccccc1C(F)(F)F ?
SUMO1 PPI mod: inactive; DNMT1 block: inactive; UHRF1 MBD2 ctr: inactive; DSG3 Ab inh: 7.5; MBD2 inh: inactive

How did O=C(O)CCN1C(=O)C(=C2CCCCCC2)SC1=S do in these assays?
SUMO1 PPI mod: inactive; NS3 helicase inh: inactive; DNMT1 block: inactive; UHRF1 MBD2 ctr: inactive; DSG3 Ab inh: inactive; MBD2 inh: inactive

Results for OC(CNCc1ccccc1)Cn1ccc2ccccc21 (stereo not given) ?
SUMO1 PPI mod: inactive; NS3 helicase inh: inactive; DNMT1 block: inactive; UHRF1 MBD2 ctr: 27.4; DSG3 Ab inh: inactive; MBD2 inh: inactive

What do the screens show for `CCOc1ccc(CC(=O)N2N=C(C)CC2(O)C(F)(F)F)cc1` (stereo not given)?
SUMO1 PPI mod: inactive; NS3 helicase inh: inactive; DNMT1 block: inactive; UHRF1 MBD2 ctr: 28.9; DSG3 Ab inh: inactive; MBD2 inh: inactive

What do the screens show for `O=C(COC(=O)COc1ccccc1)Nc1ccc(OC(F)(F)F)cc1`?
SUMO1 PPI mod: inactive; NS3 helicase inh: inactive; DNMT1 block: inactive; UHRF1 MBD2 ctr: inactive; DSG3 Ab inh: inactive; MBD2 inh: inactive

Results for CC(C)(C)NS(=O)(=O)c1ccc(NC(=O)c2cc(-c3ccccc3)nc3ccccc23)cc1 ?
SUMO1 PPI mod: inactive; NS3 helicase inh: inactive; DNMT1 block: inactive; UHRF1 MBD2 ctr: inactive; DSG3 Ab inh: 65; MBD2 inh: inactive

How did COc1ccc(N2CCN(C(=O)c3cccc(Cn4cc(Cl)cn4)c3)CC2)cc1 do in these assays?
SUMO1 PPI mod: inactive; NS3 helicase inh: inactive; DNMT1 block: inactive; UHRF1 MBD2 ctr: inactive; DSG3 Ab inh: 26.4; MBD2 inh: inactive

How did Fc1c(F)c(C(F)(F)F)c(F)c(F)c1N/N=C\c1cccs1 do in these assays?
SUMO1 PPI mod: 41; NS3 helicase inh: inactive; DNMT1 block: inactive; UHRF1 MBD2 ctr: inactive; DSG3 Ab inh: inactive; MBD2 inh: inactive

Results for COc1ccc(C(=O)NCc2nnc(SCC(=O)N3CCc4ccccc43)n2C2CCCCC2)cc1 ?
SUMO1 PPI mod: inactive; NS3 helicase inh: inactive; DNMT1 block: inactive; UHRF1 MBD2 ctr: inactive; DSG3 Ab inh: 89; MBD2 inh: inactive

What do the screens show for `C[C@H]1CN([C@@H](C)CO)C(=O)CCCn2cc(nn2)CO[C@@H]1CN(C)C(=O)Nc1ccnc(N2CCOCC2)c1`?
SUMO1 PPI mod: inactive; DNMT1 block: inactive; UHRF1 MBD2 ctr: inactive; DSG3 Ab inh: inactive; MBD2 inh: inactive

What do the screens show for `CC1OC(c2ccccc2)OC2COC(c3ccccc3)OC12` (stereo not given)?
SUMO1 PPI mod: inactive; DNMT1 block: inactive; UHRF1 MBD2 ctr: inactive; DSG3 Ab inh: -6.5; MBD2 inh: inactive

What do the screens show for `O=C(Nc1cc(Cl)ccc1Oc1ccccc1)c1cnccn1`?
SUMO1 PPI mod: inactive; NS3 helicase inh: inactive; DNMT1 block: inactive; UHRF1 MBD2 ctr: inactive; DSG3 Ab inh: 66; MBD2 inh: inactive

What do the screens show for `Cc1c(N=C2NN=C(c3ccc(Cl)cc3)CS2)c(=O)n(-c2ccccc2)n1C`?
SUMO1 PPI mod: inactive; NS3 helicase inh: inactive; DNMT1 block: inactive; UHRF1 MBD2 ctr: inactive; DSG3 Ab inh: inactive; MBD2 inh: inactive

How did O=C(c1ccccc1)N1CCc2ccccc21 do in these assays?
SUMO1 PPI mod: inactive; NS3 helicase inh: inactive; DNMT1 block: inactive; UHRF1 MBD2 ctr: inactive; DSG3 Ab inh: inactive; MBD2 inh: inactive

Results for Cc1ccc(-c2nc3ccccc3s2)cc1S(=O)(=O)N1CCOCC1 ?
SUMO1 PPI mod: inactive; NS3 helicase inh: inactive; DNMT1 block: inactive; UHRF1 MBD2 ctr: inactive; DSG3 Ab inh: inactive; MBD2 inh: inactive

Results for Cc1cccc(OCCOC(=O)c2ccc(F)c(S(=O)(=O)N3CCOCC3)c2)c1 ?
SUMO1 PPI mod: inactive; DNMT1 block: inactive; UHRF1 MBD2 ctr: 40.8; DSG3 Ab inh: inactive; MBD2 inh: inactive

Results for O=C(O)/C(=C\c1cccc(C(F)(F)F)c1)c1ccc(S(=O)(=O)N2CCCC2)s1 ?
SUMO1 PPI mod: inactive; DNMT1 block: inactive; UHRF1 MBD2 ctr: inactive; MBD2 inh: inactive

How did COc1ccc(S(=O)(=O)N2CCCCC2)cc1NC(=O)Cc1cccc(C(F)(F)F)c1 do in these assays?
SUMO1 PPI mod: inactive; DNMT1 block: inactive; UHRF1 MBD2 ctr: inactive; DSG3 Ab inh: inactive; MBD2 inh: inactive

How did COc1ccc(/C=N/NC(=O)c2ccc(N(C)S(=O)(=O)c3ccccc3)cc2)c(OC)c1 do in these assays?
SUMO1 PPI mod: inactive; NS3 helicase inh: inactive; DNMT1 block: inactive; UHRF1 MBD2 ctr: 31.9; DSG3 Ab inh: inactive; MBD2 inh: inactive

How did C/C(=N\Nc1ccc(C(F)(F)F)cn1)c1ccncc1 do in these assays?
SUMO1 PPI mod: inactive; NS3 helicase inh: inactive; DNMT1 block: inactive; UHRF1 MBD2 ctr: 22.1; MBD2 inh: inactive

What do the screens show for `Cc1cc(C)cc(OCCNC(=O)c2cc(S(=O)(=O)N3CCOCC3)ccc2F)c1`?
SUMO1 PPI mod: inactive; NS3 helicase inh: inactive; DNMT1 block: inactive; UHRF1 MBD2 ctr: inactive; DSG3 Ab inh: 57.7; MBD2 inh: inactive

What do the screens show for `O=C(O)c1ccc2c(c1)C1C=CCC1C(c1ccncc1)N2` (stereo not given)?
SUMO1 PPI mod: inactive; NS3 helicase inh: inactive; DNMT1 block: inactive; UHRF1 MBD2 ctr: inactive; DSG3 Ab inh: inactive; MBD2 inh: inactive

How did Nc1nc(CSc2n[nH]c(-c3ccccc3)n2)nc(Nc2ccccc2)n1 do in these assays?
SUMO1 PPI mod: inactive; NS3 helicase inh: inactive; DNMT1 block: inactive; UHRF1 MBD2 ctr: inactive; DSG3 Ab inh: inactive; MBD2 inh: inactive

How did COCCNC(=O)c1c[nH]c2ccc(S(=O)(=O)N3CCOCC3)cc2c1=O do in these assays?
SUMO1 PPI mod: inactive; NS3 helicase inh: inactive; DNMT1 block: inactive; UHRF1 MBD2 ctr: inactive; MBD2 inh: inactive

What do the screens show for `Cc1ccc(-c2cc(C(=O)Nc3ccccn3)c3ccccc3n2)o1`?
SUMO1 PPI mod: inactive; NS3 helicase inh: inactive; DNMT1 block: 61; UHRF1 MBD2 ctr: inactive; DSG3 Ab inh: inactive; MBD2 inh: inactive

What do the screens show for `N#Cc1c(SCC(=O)Nc2ccccc2)nsc1SCC(=O)Nc1ccccc1`?
SUMO1 PPI mod: inactive; NS3 helicase inh: inactive; DNMT1 block: inactive; UHRF1 MBD2 ctr: inactive; DSG3 Ab inh: 66.5; MBD2 inh: inactive

Results for CCCn1cc(CN2CCCC(C(=O)c3cccc(OC(C)C)c3)C2)c(C)n1 (stereo not given) ?
SUMO1 PPI mod: inactive; NS3 helicase inh: inactive; DNMT1 block: inactive; UHRF1 MBD2 ctr: inactive; DSG3 Ab inh: inactive; MBD2 inh: inactive

How did C[C@H]1CN([C@@H](C)CO)C(=O)CCCn2nncc2CO[C@@H]1CN(C)Cc1ccccc1 do in these assays?
SUMO1 PPI mod: inactive; DNMT1 block: inactive; UHRF1 MBD2 ctr: 34.5; DSG3 Ab inh: inactive; MBD2 inh: inactive

Results for O=C(CSc1nnc2ccc(-c3ccncc3)nn12)Nc1ccc(F)cc1 ?
SUMO1 PPI mod: inactive; DNMT1 block: inactive; UHRF1 MBD2 ctr: inactive; DSG3 Ab inh: inactive; MBD2 inh: inactive

How did O=C(CSc1nnc(NC(=O)c2c(F)cccc2F)s1)NC1CCCC1 do in these assays?
SUMO1 PPI mod: inactive; NS3 helicase inh: inactive; DNMT1 block: inactive; UHRF1 MBD2 ctr: inactive; DSG3 Ab inh: inactive; MBD2 inh: inactive
